{"data": "Experimental data pooled from the literature", "route": "oral", "note": "Protocols differ between the studies behind these lines."}
{"Compound": "CCc1cc(-c2noc(-c3cc(OC)nc(C4CCCC4)c3)n2)cc(C)c1OC[C@@H](O)CO", "host": "Wistar rat", "medium": "plasma", "dose": "0.3 mg/kg", "time": "24 h", "setting": "single dose", "concentration": "5 ng/mL"}
{"Compound": "COc1ccc2c(=O)n(C)c(-c3ccccc3)nc2c1", "host": "male Sprague-Dawley rat", "medium": "spleen", "dose": "30 mg/kg", "time": "4 h", "concentration": "6.13 ng/mL"}
{"Compound": "Cc1noc(C)c1Cn1cc(N2C(=O)N(Cc3cccc(O)c3)C(C)(C)C2=O)cn1", "host": "male Sprague-Dawley rat", "medium": "plasma", "dose": "100 mg/kg", "time": "24 h", "setting": "single dose", "concentration": "0 ng/mL"}
{"Compound": "CN(C(=O)n1cnc(-c2ccc[n+]([O-])c2)c1)C1CCCCC1", "host": "Wistar rat", "medium": "plasma", "dose": "10 mg/kg", "time": "8 h", "concentration": "278 ng/mL"}
{"Compound": "CCOC(=O)[C@@]12C[C@@H]1[C@@H](n1ccc3c(NC)nc(C#Cc4ccc(Cl)s4)nc31)[C@H](O)[C@@H]2O", "host": "male Sprague-Dawley rat", "medium": "plasma", "dose": "1 mg/kg", "time": "1 h", "concentration": "9.55 ng/mL"}
{"Compound": "COc1nc(-c2cc(C)c(N[C@@H](C)c3cc(F)cc(F)c3)nn2)ccc1-n1cnc(C)c1", "host": "male Sprague-Dawley rat", "medium": "CSF", "dose": "5 mg/kg", "time": "4 h", "setting": "multiple doses, once daily", "concentration": "15.3 ng/mL"}
{"Compound": "COc1cccc(-c2n[nH]c(SCc3ccccn3)n2)c1OC", "host": "male Sprague-Dawley rat", "medium": "plasma", "dose": "30 mg/kg", "time": "2 h", "setting": "single dose", "concentration": "9750 ng/mL"}
{"Compound": "Cc1noc(C)c1Cn1cc(N2C(=O)CN(Cc3cccc(O)c3)C2=O)cn1", "host": "male Sprague-Dawley rat", "medium": "plasma", "dose": "10 mg/kg", "time": "1 h", "concentration": "8.29 ng/mL"}
{"Compound": "Cc1ccc(-c2cc(C(F)(F)F)nn2-c2ccc(S(N)(=O)=O)cc2)cc1", "host": "male Sprague-Dawley rat", "medium": "plasma", "dose": "20 mg/kg", "time": "8 h", "concentration": "910 nM"}
